# Test results from the RNAGym collection of RNA variant scans (doi:10.1126/science.aae0568).
# Variants at the floor of the assay were thinned out.
# B1: tRNA (parent)
# chain: GUUCCGUUGGCGUAAUGGUAACGCGUCUCCCUCCUAAGGAGAAGACUGCGGGUUCGAGUCCCGUACGGAACG
# Variants of: B1
# Assay: yeast fitness relative to wild type (ratio to wild type); higher = fitter; tRNA-Arg(CCU), competitive growth, 37 C, YPD
# Outline: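 Amplicons of the tRNA-Arg(CCU) gene were sequenced, 100-nucleotide paired-end, from the start population and from each end population of a pooled yeast competition. The competition, in six parallel replicates, lasted 24 hours in YPD at 37°C. Fitness relative to wild type was calculated from changes in genotype frequencies. Genotypes had to have ≥ 100 starting reads, and estimates < 0.5 were set to 0.5.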
row,Variant,yeast fitness
1,C5U U28A G41A C62U,≤ 0.5
2,C24A A45G A57U C62U,≤ 0.5
3,A14C C34A A37G A70U,≤ 0.5
4,G6A C62A,0.873
5,G58A A70U,0.955
6,G17A A69G,0.813
7,U26C A36U,0.608
8,U8G G50C,≤ 0.5
9,G10A C24G G56A,≤ 0.5
10,C5A A36U G39A A45G G63U,≤ 0.5
11,U47C C49U G68C,0.582
12,A15C C30A C34A A42C G56A A57U,≤ 0.5
13,G44A G50C A70G,0.537
14,U8G A14U G39A C55G,≤ 0.5
15,G6A C11G C22G C49A G51A,≤ 0.5
16,C29U U35A A70C,≤ 0.5
17,G23A C30U C55G A57C C61A,≤ 0.5
18,G6A C31U U32C G67C,0.593
19,U19C A21G U26G G48C,0.624
20,C4U C22U C55U,0.544
21,G48C C49U C55U,0.663

row,Variant,yeast fitness
1,G6A C61A C62U A65U A69C,≤ 0.5
2,G10A U19C G48A C49G A69U,0.594
3,C29G G38A A43G G50A,≤ 0.5
4,C22G U64G,0.8
5,C5U A14G A21U G56C G68C,≤ 0.5
6,C27G C49A A70U,≤ 0.5
7,G12C G18C U35A G39A U53A,≤ 0.5
8,C4G U8C C31G C33G G58C C60U A70C,≤ 0.5
9,C24G C29U G51C C66U,≤ 0.5
10,G12A A21G C46A,0.936
11,C33G C34U U53C,0.577
12,A43U C49G A69C,0.512
13,U3A A20U G67U,0.598
14,C4U G10A U28A A70U,≤ 0.5
15,C29U A37U C46U U59G,≤ 0.5
16,A21G G67U A70U,0.607
17,C4A C22U U54A,0.685
18,A20C G39C G41A,0.652
19,U2G C22U C66U,0.563
20,U16C C27G,0.727
21,U2C A57G,0.891

row,Variant,yeast fitness
1,C33G,0.743
2,C5G A14G G17A U32C G56C A69U,≤ 0.5
3,A15C C29U C31U G67C,0.591
4,U16C G18A C34G G39A C62G,≤ 0.5
5,C34A A40C U54C,≤ 0.5
6,C5A C22U C49A C62U,≤ 0.5
7,U3A G17A C22U A45G,≤ 0.5
8,U16A U32C A37U C49G G63A A70U,≤ 0.5
9,A42U A45U A69U,0.707
10,U26G C46G C61U,0.824
11,G51C C61A,0.516
12,C11U A45G U53C,0.637
13,A43C C61G,0.66
14,U2G C29G C49G,≤ 0.5
15,C30U C46U G52C,≤ 0.5
16,C4G G48A,0.876
17,C27A U28C C29G C61A,0.664
18,A42G C49U,0.801
19,C11U C46G C61U,0.596
20,U47G U54A G58A,≤ 0.5
21,U8A A40G C61G,≤ 0.5

row,Variant,yeast fitness
1,G12A G18C C29U A57C A65C,≤ 0.5
2,U28G C55A,0.572
3,C5A U8C U13C A40G C62U,≤ 0.5
4,A14G C31U G68A,0.568
5,A15C A20C G39C A69C,≤ 0.5
6,A21C G63C,0.779
7,U32C G68U,0.877
8,G10A C29G C33U G50A,0.535
9,C4U G12A C62U,0.73
10,C5G G10A C11G U16G C33G,0.551
11,A40C U47A A69G,0.54
12,A21G C61G C62U,≤ 0.5
13,G6C C11U A15G A21U C30G G44A G52A,0.791
14,U2C G17A A69C,0.576
15,G12A U32C U47A C49G C60U,≤ 0.5
16,G9C A20C,0.626
17,U2G C5U U32C C55U,0.581
18,C11A A37C C49G C55G,≤ 0.5
19,U2A C24G,0.643
20,U7C G18A G41A A42C G50C A70G,≤ 0.5
21,G9A C27G C34U,≤ 0.5
